Published values from different studies.
Each line is one published result; the experiments were not run side by side.

For `Nc1ncc(-c2nc(N3CCOCC3)nc(N3CCOCC3)n2)c(C(F)F)n1`, the remaining binding was 88% (Cyclin-dependent kinase 3 (CDK3, Homo sapiens, UniProt Q00526); binding, competition with immobilised ligand; 10 µM).
The remaining binding of `COc1ncccc1-c1cnn2ccc(N3CCN(C(=O)OC(C)C)CC3)nc12` is reported as 84% (Serine/threonine-protein kinase SBK1 (SBK1, Homo sapiens, UniProt Q52WX2); binding, competition with immobilised ligand; 1 µM).
The kinact/KI of `CCSC(=O)N1CCCCCC1` is reported as 76 M⁻¹ s⁻¹ (Aldehyde dehydrogenase, mitochondrial (ALDH2, Homo sapiens, UniProt P05091); enzyme activity, inhibitor).
The inhibition of `C#Cc1n[nH]c2c(-c3cn(C(C)c4ccccn4)c(=O)[nH]c3=O)cc(F)cc12` (stereo not drawn) is reported as 8.5% (Insulin receptor (INSR, Homo sapiens, UniProt P06213); enzyme activity, inhibitor; 1 µM).
The inhibition of `c1ccc(C(NCCNC(c2ccccc2)c2ccccc2)c2ccccc2)cc1` is reported as -10% (Collagenase 3 (MMP13, Homo sapiens, UniProt P45452); enzyme activity, inhibitor; 10 µM).
With `Cn1c(=O)n(CCC(C)(C)O)c2cc(Nc3nc(N4CCCC(CO)C4)ncc3Cl)ccc21` (stereo not drawn) the Dmax was about 60% (B-cell lymphoma 6 protein (BCL6, Homo sapiens, UniProt P41182); protein level, degrader; SU-DHL-4).
For `C=C=CCN`, the kinact/KI was 9220 M⁻¹ s⁻¹ (Primary amine oxidase, liver isozyme (Bos taurus, UniProt Q29437); enzyme activity, inhibitor, fluorescence).
The ΔTm of `CCN(CC)CCCC[C@H](NC(=O)[C@H](CC(C)C)NC(=O)[C@H](C)NC(=O)[C@H](Cc1ccccc1)NC(=O)c1ccc(C(C)(C)C)cc1)C(=O)N[C@@H](CO)C(=O)OC` is reported as 0.19 °C (Bromodomain-containing protein 2, BD1 (BRD2, Homo sapiens, UniProt P25440); thermal stability, DSF; 25 µM).
The remaining binding of `Cc1nn(C)cc1-c1nc2c(N3CCN(Cc4ccc(Cl)cc4)CC3)c(Cl)cnc2[nH]1` is reported as 100% (Tyrosine-protein kinase Tec (TEC, Homo sapiens, UniProt P42680); binding, competition with immobilised ligand; 1 µM).
